Drawing on ChEMBL document CHEMBL1153615, “Antiproliferative activity of arborescidine alkaloids and derivatives” (Eur J Med Chem, 2009), this text covers IC50 and Activity for 18 molecules.

The subject of one assay is SK-MES-1. In words: Cytotoxicity against human SKMES1 cells after 3 days by MTT assay. It is filed as functional, cell-based. Particulars: SK-MES-1, 72 h. The procedure, abridged: (§1)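 Human ATCC lines (MRC-5 normal lung fibroblasts, AGS gastric adenocarcinoma, HL-60 leukemia, SK-MES-1 lung cancer, J82 bladder carcinoma) seeded at 50,000 cells/mL in 96-well plates. Compounds added one day later in medium at 0 up to 100 µM for 3 days. Read-out by MTT reduction against untreated controls, with etoposide as reference. IC50 reported for S- and R-configured compounds.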
On the technique in general: Formazan colour is commonly taken as a measure of viable cells.

The test system of another assay is MRC5. Briefly: Cytotoxicity against human MRC5 cells after 3 days by MTT assay. It is filed as cell-based. As to conditions: MRC5, 72 h. The method, boiled down:
as §1

The test system of another assay is HL-60. Briefly: Cytotoxicity against human HL60 cells after 3 days by MTT assay. The assay is classed as functional, cell-based. Particulars: HL-60, 72 h. The method, boiled down:
as §1

A further assay concerns AGS. Briefly: Cytotoxicity against human AGS cells after 3 days by MTT assay. As to conditions: 72 h. The assay is classed as functional, cell-based. The procedure, abridged: as §1
The test system of the next assay is J82. Briefly: Cytotoxicity against human J82 cells after 3 days by MTT assay. It is filed as functional, cell-based. As to conditions: J82, 72 h. The method, boiled down:
as §1

The next assay relates to KB. Briefly: Cytotoxicity against human KB cells at 30 uM. The assay is classed as functional.

As usually defined, the IC50 is the concentration needed to halve the response being measured. `C=CCCC[C@H]1c2[nH]c3ccccc3c2CCN1C(=O)OC`: the IC50 in the assay on SK-MES-1, in the assay with MRC5, in the assay on HL-60, in the assay on AGS and in the assay on J82 was more than 100 µM in each case.
`C=CCCCC1c2[nH]c3ccccc3c2CCN1C` (stereo not given): the IC50 was 58.6 µM with SK-MES-1; 42.2 µM in the assay on MRC5; more than 100 µM in the assay with HL-60; 34.5 µM in the assay on AGS; 76.4 µM in the assay on J82.
In the case of `CN1CCc2c3n(c4cc(Br)ccc24)C=CCC[C@@H]31`, the IC50 is 91.3 µM in the assay with SK-MES-1; more than 100 µM with MRC5; more than 100 µM in the assay with HL-60; more than 100 µM in the assay on AGS; 45.5 µM in the assay on J82. This molecule showed an Activity in the assay with KB of 100%.
In the case of `C=CCCCC1=NCCc2c1[nH]c1ccccc21`, the IC50 with SK-MES-1 was 36.1 µM; with MRC5, 44.6 µM; with HL-60 it was more than 100 µM; in the assay on AGS, 40.3 µM; in the assay on J82, 47.6 µM.
In the same order, the values of `COC(=O)N1CCc2c([nH]c3ccccc23)[C@@H]1CCCC(O)CO` (stereo not given in full) are 88.3 µM, more than 100 µM, more than 100 µM, 63.1 µM and more than 100 µM.
With `CN1CCc2c3n(c4cc(Br)ccc24)[C@@H](O)CCC[C@@H]31`, the IC50 was more than 100 µM with SK-MES-1; 31.9 µM in the assay on MRC5; more than 100 µM in the assay on HL-60; 30.9 µM in the assay on AGS; more than 100 µM in the assay with J82. The same molecule came in with an Activity in the assay with KB of 100%.
`C=CCCC[C@@H]1NCCc2c1[nH]c1ccccc21`: the half-maximal inhibitory concentration (IC50) in the assay with SK-MES-1 is 19.1 µM; in the assay on MRC5, 20.1 µM; in the assay on HL-60, 69.3 µM; with AGS, 14.3 µM; in the assay on J82, 25.7 µM.
Turning to `COC(=O)N1CCc2c3n(c4cc(Br)ccc24)[C@@H](O)CCC[C@@H]31`, the IC50 in the assay with SK-MES-1 is 18.1 µM; in the assay with MRC5, 60 µM; with HL-60, more than 100 µM; in the assay with AGS, 22.8 µM; with J82, 16.4 µM.
With `COC(=O)N1CCc2c3n(c4ccccc24)[C@@H](O)CCC[C@@H]31`, the concentration for half-maximal inhibition (IC50) in the assay with SK-MES-1 was determined as 25.1 µM; in the assay with MRC5, 35.7 µM; with HL-60, 96.6 µM; in the assay with AGS, 16.8 µM; in the assay on J82, 72.8 µM.
As for `C=CCCCC1=NCCc2c1[nH]c1cc(Br)ccc21`, the IC50 is 39.7 µM with SK-MES-1; 40.1 µM in the assay on MRC5; more than 100 µM in the assay on HL-60; 26.9 µM in the assay with AGS; 39.3 µM in the assay on J82.
The matching figures for `C=CCCCC1c2[nH]c3cc(Br)ccc3c2CCN1C` (stereo not given): 75.8 µM, 78.9 µM, more than 100 µM, 69.9 µM and 78.8 µM.
Turning to `C=CCCC[C@@H]1NCCc2c1[nH]c1cc(Br)ccc21`, the 50% inhibitory concentration (IC50) in the assay on SK-MES-1 is 12.7 µM; in the assay on MRC5, 18.1 µM; in the assay on HL-60, more than 100 µM; in the assay on AGS, 8.8 µM; with J82 it was 18.9 µM.
Turning to `COC(=O)N1CCc2c([nH]c3cc(Br)ccc23)[C@@H]1CCCC=O`, the IC50 in the assay on SK-MES-1 was determined as 48.2 µM; in the assay on MRC5, 53.6 µM; in the assay with HL-60, 99.4 µM; with AGS, 21.4 µM; with J82, 74.9 µM.
In the same order, the values of `COC(=O)N1CCc2c([nH]c3cc(Br)ccc23)[C@@H]1CCCC(O)CO` (stereo not given in full) are more than 100 µM, more than 100 µM, more than 100 µM, more than 100 µM and more than 100 µM.
Regarding `Brc1ccc2c3c([nH]c2c1)[C@@H]1CCCCN1CC3` [ARBORESCIDINE A], the IC50 in the assay on SK-MES-1 is more than 100 µM; with MRC5 it was 71.6 µM; with HL-60, 34.5 µM; in the assay with AGS, 65.3 µM; in the assay with J82, more than 100 µM. Moreover, the Activity in the assay with KB is 100%.
Take `CN1CCc2c3n(c4ccccc24)[C@@H](O)CCC[C@@H]31` [DESBROMOARBORESCIDINE C]: the IC50 in the assay with SK-MES-1, with MRC5, in the assay with HL-60, in the assay with AGS and in the assay with J82 was more than 100 µM throughout.
As to `CN1CCc2c3n(c4ccccc24)C=CCC[C@@H]31` [DESBROMOARBORESCIDINEB], the IC50 in the assay on SK-MES-1 was 32.3 µM; in the assay on MRC5, 62.6 µM; with HL-60 it was more than 100 µM; in the assay on AGS it was 41.7 µM; with J82, 29.5 µM.
With `COc1cc([C@@H]2c3cc4c(cc3[C@@H](O[C@@H]3O[C@@H]5CO[C@@H](C)O[C@H]5[C@H](O)[C@H]3O)[C@H]3COC(=O)[C@H]23)OCO4)cc(OC)c1O` [ETOPOSIDE], the values for the IC50 in the assay with SK-MES-1 and in the assay with J82 were 2.8 µM and 2.5 µM, respectively.
